Hits are enriched below; roughly 3.8% of the tested compounds scored in any of these assays.
KCNK9 inh: blocks the human KCNK9 two-pore domain potassium channel; Q9NPC2; HEK293 KCNK9, FluxOR thallium flux fluorescence; hits give low values; B-score at 10 µM; 310,000 tested, 1.2% active; AID 488922;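 active = ratio B-score over 3 SD below the library mean, with starting fluorescence within 5 SD of its mean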;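 note: negative B-score means less thallium flux so channel inhibition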
KCNK3 inh: human KCNK3 channel inhibition, primary screen; O14649; CHO-KCNK3 thallium flux, FluxOR fluorescence; hits give low values; B-score at 10 µM; 340,000 tested, 0.84% active;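 active = B-score under library mean minus 4 SD, starting fluorescence ratio at most library mean plus 5 SD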;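 note: more negative B-score means stronger inhibition of thallium flux through KCNK3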
KCNQ1 inh: blocks the human KCNQ1 potassium channel; P51787; CHO-K1 KCNQ1, FluxOR thallium flux fluorescence; hits give high values; B-score at 10 µM; 310,000 tested, 1.3% active;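 active = compounds whose thallium flux B-score, printed positive for inhibition, exceeds three library SD while starting fluorescence stays within three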;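 note: channel opened by potassium depolarization with thallium stimulus after 20 min compound exposure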
Kir21 block: blocks the mouse Kir2.1 inward-rectifier potassium channel. P35561. AID 1672. B-score at 10 µM. HEK293-Kir2.1, FluxOR thallium flux fluorescence; hits give low values. 310,000 tested, 0.85% active;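 active = fluorescence ratio B-score at or below minus 3 SD of library scores, with starting-brightness B-score within 2 SD, cut at about -4.2 in these data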;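 note: channel flux triggered by added potassium and thallium sulfate stimulus; B-score of peak minus minimum fluorescence over baseline after thallium stimulus; more negative B-score means stronger Kir2.1 block with less thallium influx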
Target sequence (P35561 whole entry, looked up): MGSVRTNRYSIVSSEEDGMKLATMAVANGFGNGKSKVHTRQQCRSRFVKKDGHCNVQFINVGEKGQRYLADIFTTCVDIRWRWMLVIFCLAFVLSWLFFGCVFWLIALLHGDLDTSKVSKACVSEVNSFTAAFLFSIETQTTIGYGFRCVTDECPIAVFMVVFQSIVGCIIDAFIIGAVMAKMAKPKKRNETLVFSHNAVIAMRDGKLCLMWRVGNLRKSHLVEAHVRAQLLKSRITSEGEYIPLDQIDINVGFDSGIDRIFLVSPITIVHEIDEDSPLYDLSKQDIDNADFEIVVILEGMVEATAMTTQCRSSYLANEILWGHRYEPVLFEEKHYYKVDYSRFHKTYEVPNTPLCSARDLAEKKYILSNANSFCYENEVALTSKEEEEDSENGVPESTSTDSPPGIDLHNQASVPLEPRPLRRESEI
KCNQ1 pot: potentiates or activates the human KCNQ1 potassium channel; B-score at 10 µM; P51787; CHO-K1 KCNQ1, thallium flux FluxOR fluorescence; hits give high values; 310,000 tested, 0.35% active;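 active = fluorescence ratio B-score, a plate-corrected score, at least three library SD, with initial intensity B-score within 5 SD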
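assay system = CHO-K1 cells stably expressing KCNQ1 | medium = assay buffer, equal DMSO in all wells | timing = 37 °C overnight plating, 90-min dark dye load, 20-min compound pretreatment | measured by = kinetic FluxOR thallium fluorescence, 10-s 1-Hz baseline, 110-s post-stimulus read | measure = fluorescence change relative to baseline, converted to B score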
hERG rescue: hERG (human) protection from proarrhythmic block | Q12809 | CHO-hERG, FluxOR thallium flux, dofetilide IC70 present | activation (rescue from dofetilide block), less the hit threshold, % at 10 µM | 310,000 tested, 0.51% active | AID 1511;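 active = activation above the mean of controls blocked by dofetilide plus 5 SD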;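 note: thallium influx through hERG after potassium depolarization seen as dye fluorescence rise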
KCNQ1 inh valid: human KCNQ1 channel inhibition, validation assay; shares compounds with KCNQ1 inh; KCNQ1 cell line, FluxOR thallium flux fluorescence; inhibition, % at 10 µM; 1,600 tested, 93% active; AID 588353;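 active = primary screen active, with duplicate mean exceeding buffer control mean plus 3 SD of buffer wells, cut at about 28% in these data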;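 note: 0% = buffer control ratio and 100% = XE991 inhibitor control ratio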
CHO KCNQ1 ctr: KCNQ1 inhibitor counter-screen hit in parental CHO cells. shares compounds with KCNQ1 inh. fluorescence ratio (Tl flux) at 10 µM. parental CHO-K1, FluxOR thallium flux fluorescence ratio; hits give low values; zero means no signal rise above baseline. 1,600 tested, 21% active;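 active = mean of duplicate thallium-flux fluorescence ratios in parental host cells more than 5 SD below the buffer control mean, cut at about 0.38 in these data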;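 note: ratio is peak minus minimum fluorescence divided by baseline fluorescence; actives read low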
KCNQ1 ephys val: confirmation of human KCNQ1 potassium channel inhibitors by electrophysiology. shares compounds with KCNQ1 inh. KCNQ1-CHO cells, automated patch clamp current. calls only at 10 µM. 490 tested, 20% active. AID 624120;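 active = KCNQ1 current drop exceeding 3 SD of negative control wells, seen in both duplicate runs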;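 note: steady state current during a 2 s step from -80 to +40 mV; negative values mean current inhibition and positive values mean potentiation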
KCNQ2 inh: rat KCNQ2 inhibition in KCNQ1 inhibitor specificity screen; shares compounds with KCNQ1 inh; 1,600 tested, 71% active; AID 651746; KCNQ2 cells, FluxOR thallium flux fluorescence; inhibition, % at 10 µM;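 active = mean percent inhibition of the KCNQ2 thallium signal more than 5 SD above the buffer-only control wells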;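 note: KCNQ2 expressed in CHO cells; 0% = buffer control wells and 100% = XE-991 inhibitor control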
KCNQ1-KCNE1 inh: human KCNQ1/KCNE1 inhibition in KCNQ1 specificity screen | shares compounds with KCNQ1 inh | KCNQ1/KCNE1 cells, FluxOR thallium flux fluorescence | inhibition, % at 10 µM | 1,600 tested, 77% active;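 active = mean percent inhibition of duplicate wells above the buffer-only control mean plus 3 SD of those controls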;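 note: 0% = buffer only wells and 100% = XE-991 inhibitor control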
Starred values were filed as active, the others as inactive; i = inactive; · = not tested or not shown; + = active, no number.

SMILES | KCNK9 inh | KCNK3 inh | KCNQ1 inh | Kir21 block | KCNQ1 pot | hERG rescue | KCNQ1 inh valid | CHO KCNQ1 ctr | KCNQ1 ephys val | KCNQ2 inh | KCNQ1-KCNE1 inh
COc1ccc(F)cc1CN1CCN(c2ncnc3scc(-c4ccccc4)c23)CC1 | i | i | 7* | -1.3 | i | -10 | 117* | 0.41 | i | 114%* | 153%*
COc1ccc(-c2cc(-c3nnc(COC(=O)c4ccc(O)cc4)o3)c3ccccc3n2)cc1OC | i | i | 9* | 0.61 | i | -22 | 104* | 0.43 | i | 98%* | +
CCc1ccc(CNC(=O)CCS(=O)(=O)Cc2ccc(C)cc2)cc1 | i | i | i | -0.49 | i | -5 | · | · | · | · | ·
COc1ccc(S(=O)(=O)N2CCCCC2)cc1NC(=O)CSc1ncccn1 | · | i | · | · | · | · | · | · | · | · | ·
Fc1ccccc1CSCc1nc2ccccc2[nH]1 | i | i | i | -0.11 | i | -13 | · | · | · | · | ·
Clc1ccc(-c2cc3ccccc3[nH]2)cc1 | i | i | 6* | 0.87 | i | -17 | 124* | 0.55 | · | i | 98%*
O=C(Nc1ccc(Cl)c(Cl)c1)Nc1ccccc1O | i | i | 7* | 0.44 | i | -20 | 72* | 0.57 | · | i | 66%*
COc1cccc(OC)c1Oc1ccc(C(F)(F)F)cn1 | i | i | 7* | -1.4 | i | 3 | 85* | 0.44 | · | i | 82%*
Cc1c(C(=O)N2CCc3ccccc32)oc2ccccc12 | i | i | i | -0.55 | i | -10 | · | · | · | · | ·
COc1ccc(OC)c(NC(=O)NNC(=O)COc2ccc(-c3ccccc3)cc2)c1 | i | i | i | 0.48 | i | -12 | · | · | · | · | ·
O=C(CN1C(=O)c2ccccc2C1=O)Oc1ccc(Cl)cc1 | i | i | i | -0.69 | i | -4 | · | · | · | · | ·
FC(F)(F)c1cc(-c2ccco2)nc(N2CCN(Cc3ccccc3)CC2)n1 | i | i | 8* | 0.76 | i | -10 | 82* | 0.42 | · | 75%* | 106%*
COc1ccc(N(CC(=O)NCc2ccc(Cl)cc2)S(=O)(=O)c2c(C)n[nH]c2C)cc1 | i | i | 7* | -0.03 | i | -22 | 58* | 0.49 | · | 75%* | 60%*
O=C1C(CCCNC(=S)NCc2ccccc2)NC(=S)N1Cc1ccccc1 (configuration not stated) | i | i | 6* | -1.1 | i | -9 | 78* | 0.3* | · | i | 115%*
O=C(N=C1SC2CS(=O)(=O)CC2N1c1cccc(Cl)c1Cl)C1CCCO1 (configuration not stated) | i | i | i | 1.3 | i | -2 | · | · | · | · | ·
O=C(Nc1ccc(OC(F)(F)F)cc1)Oc1ccccc1N1CCOCC1 | i | i | 6* | -0.37 | i | -8 | 50* | 0.5 | · | 70%* | 39%*
Cc1cccc2c1Sc1ccc(Cl)cc1CC2N1CCNCC1 (configuration not stated) | i | -12* | 9* | -4.2 | i | -21 | 123* | 0.3* | · | 116%* | 166%*
C=COc1ccc(N2C(=O)c3ccccc3OC2C)cc1 (configuration not stated) | i | i | i | 0.35 | i | -6 | · | · | · | · | ·
COc1ccc(CC(=O)Nc2cccc(-c3nnc(-c4cccc(C)c4)o3)c2)cc1OC | i | i | 10* | 0.82 | i | -34 | 144* | 0.32* | · | 132%* | 98%*
Cc1cc(C)c(S(=O)(=O)n2ccc3ccccc32)c(C)c1 | i | i | 9* | -3.2 | i | -7 | 106* | 0.38* | · | 116%* | 142%*
COC(=O)c1cc(NC(=O)Nc2cccc(Cl)c2)ccc1Cl | i | i | 6* | 1.3 | i | -12 | 62* | 0.52 | · | i | i
CN1CCN(S(=O)(=O)c2ccc(NC(=O)Nc3cccc(Cl)c3)cc2)CC1 | i | i | 11* | 0.76 | i | -21 | 62* | 0.48 | · | 65%* | i
CC(C)c1noc2ncc(C(=O)c3cc(Cl)cc(Cl)c3O)cc12 | i | i | 6* | -0.94 | i | -9 | 52* | 0.55 | · | i | i
Cc1cc(/C=C2/SC(=S)N(c3ccc([N+](=O)[O-])cc3)C2=O)c(C)n1-c1cccnc1 | i | i | 16* | 0.13 | i | -9 | 124* | 0.47 | i | 75%* | 102%*
Cc1cc(C=O)sc1[B-](F)(F)F | · | i | · | · | · | · | · | · | · | · | ·
SMILES | KCNK9 inh | KCNK3 inh | KCNQ1 inh | Kir21 block | KCNQ1 pot | hERG rescue | KCNQ1 inh valid | CHO KCNQ1 ctr | KCNQ1 ephys val | KCNQ2 inh | KCNQ1-KCNE1 inh
S=C(NCCCc1ccccc1)Nc1ccccc1 | i | i | i | -1.6 | i | -5 | · | · | · | · | ·
Cc1cc(C)c(NC(=O)C2CC(=O)N(C3CCCC3)C2)c(C)c1 (configuration not stated) | · | i | · | · | · | · | · | · | · | · | ·
Cc1ccc(C)c(OCc2n[nH]c(=S)o2)c1 | i | i | i | 0.11 | i | -11 | · | · | · | · | ·
COc1ccc(CN(C)c2ncnc3sccc23)c(OC)c1OC | i | i | i | -0.09 | i | -13 | · | · | · | · | ·
COC(=O)c1cc(NC(=S)Nc2cc(Cl)cc(Cl)c2)cc(C(=O)OC)c1 | i | i | 8* | -0.15 | i | -11 | 66* | 0.42 | · | 59%* | i
CC(=O)c1cc2c(cc1NC(=O)c1ccc(C)cc1)OCCO2 | i | i | i | 0.21 | i | -6 | · | · | · | · | ·
Cc1ccc(-c2csc3ncn(CC(N)=O)c(=O)c23)cc1C | i | i | i | 0.36 | i | -2 | · | · | · | · | ·
